Published values from different studies.
ASIC1: Acid-sensing ion channel 1 (ASIC1, Homo sapiens, UniProt P78348)
speB: speB (Escherichia coli, UniProt P60651)

The Kd of CC[C@H](C)[C@H](NC(=O)[C@@H]1CCCN1C(=O)[C@H](C)NC(=O)[C@@H]1CSSC[C@@H]2NC(=O)[C@H](CC(=O)O)NC(=O)[C@H](CCCNC(=N)N)NC(=O)[C@H](CCC(=O)O)NC(=O)[C@H](CCCNC(=N)N)NC(=O)CNC(=O)[C@H](CC(=O)O)NC(=O)[C@@H]3CSSC[C@H](NC(=O)[C@H](CCC(=O)O)NC(=O)[C@H](CC(C)C)NC(=O)CNC(=O)[C@H](C)NC(=O)[C@H](CSSC[C@H](NC(=O)[C@H](Cc4ccccc4)NC(=O)[C@@H](N)CO)C(=O)N[C@@H](CC(C)C)C(=O)N[C@@H](C(C)C)C(=O)N[C@@H](CCCCN)C(=O)N[C@@H](Cc4c[nH]c5ccccc45)C(=O)N[C@@H](CCCCN)C(=O)N[C@@H](CCC(N)=O)C(=O)N3)NC2=O)C(=O)N[C@@H](Cc2c[nH]c3ccccc23)C(=O)N[C@@H](CCCCN)C(=O)N[C@@H](CCCNC(=N)N)C(=O)N[C@@H](CCCNC(=N)N)C(=O)NCC(=O)N[C@@H](CC(N)=O)C(=O)N[C@@H](CCCCN)C(=O)N[C@@H](CO)C(=O)N[C@@H](CO)C(=O)N[C@@H](C(C)C)C(=O)N1)C(=O)N[C@H](C(=O)O)[C@@H](C)O is reported as 27.7 pM (ASIC1; binding; SPR; pH 7.5).
The EC50 of COc1ccc2[nH]c(C)c(CC[N+](C)(C)C)c2c1 is reported as > 5 µM (5-hydroxytryptamine receptor 2C (HTR2C, Homo sapiens, UniProt P28335); calcium signal; agonist).
The IC50 of CNC(=O)c1ccc(-c2cnn3ccc(C(=O)N(C)c4ccc(Cl)c(C(=O)O)c4)cc23)cc1 is reported as > 30 µM (5-hydroxytryptamine receptor 2B (HTR2B, Homo sapiens, UniProt P41595); cell-free assay).
With CN(C)C(=N)N=C(N)N the Ki was 1250 µM (speB; enzyme activity; inhibitor; absorbance; pH 8.5).
With CNC(=O)c1ccc(-c2cnn3ccc(C(=O)N(C)c4ccc(Cl)c(C(=O)OC)c4)cc23)cc1 the IC50 was > 30 µM (Casein kinase I isoform delta (CSNK1D, Homo sapiens, UniProt P48730); enzyme activity; inhibitor).
O=S(=O)(O)c1ccc2c(N=Nc3c(O)ccc4ccccc34)cccc2c1 gave a Ki of 1.62 µM (Bcl-2-related protein A1 (Mus musculus, UniProt Q07440, C113S/P104K); ligand displacement; FP).
CC[C@H](C)[C@@H]1NC(=O)[C@@H](NC(=O)[C@H](CCC(=O)O)NC(=O)[C@H](CC(N)=O)NC(=O)[C@@H](N)CO)CSSC[C@@H]2NC(=O)[C@@H]3CSSC[C@@H](C(=O)N[C@H](C(=O)N4CCC[C@H]4C(=O)N[C@H](C(=O)N4CCC[C@H]4C(=O)NCC(=O)O)[C@@H](C)CC)C(C)C)NC(=O)[C@H](C(C)C)NC(=O)[C@H](CCC(=O)O)NC(=O)[C@H](Cc4ccccc4)NC(=O)[C@H](CO)NC(=O)[C@H](Cc4c[nH]cn4)NC(=O)[C@H](CCCNC(=N)N)NC(=O)[C@H](CCCNC(=N)N)NC(=O)[C@H](CCCCN)NC(=O)[C@H](Cc4ccc(O)cc4)NC(=O)[C@H](CSSC[C@H](NC(=O)[C@H](CO)NC(=O)[C@H](CC(C)C)NC(=O)[C@H](Cc4c[nH]c5ccccc45)NC(=O)[C@H](CCCCN)NC(=O)[C@H](CCCNC(=N)N)NC1=O)C(=O)N[C@@H](C(C)C)C(=O)N[C@@H](CC(=O)O)C(=O)N[C@@H](CCCNC(=N)N)C(=O)N[C@@H](CCCCN)C(=O)N[C@@H](CC(N)=O)C(=O)N[C@@H](CC(=O)O)C(=O)N3)NC(=O)[C@H](CCC(=O)O)NC(=O)[C@H](CC(C)C)NC(=O)CNC(=O)[C@H](CCC(=O)O)NC2=O gave a Kd of 1400 pM (ASIC1; binding; SPR).
CC(C)=CCN=C(N)N has a Ki of 8.59 µM (speB; enzyme activity; inhibitor; absorbance; pH 8.5).
